Some results are limits rather than exact numbers.

Consider 11 compounds from ChEMBL document CHEMBL1134641, “Progress toward the development of a safe and effective agent for treating reentrant cardiac arrhythmias: synthesis and evaluation of ibutilide analogues with enhanced metabolic stability and diminished proarrhythmic potential” (2001).

The species named for experiment [1] is Oryctolagus cuniculus. In words: Mean dose at which EADs (early after depolarizations) began to develop in rabbits. Format: functional. The gist of the method:
(§1)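 Male New Zealand white rabbits (2.5-3.5 kg), anesthetized and instrumented. Methoxamine infused at 10 µg/kg/min; baseline taken after 15 min. Compound in 0.1 M fumaric acid/EtOH diluted with saline, infused IV at 5 mg/kg over 30 min. Readouts: QTc and MAPD90 maxima vs methoxamine baseline, with accumulated dose, and dose at EAD or PVT onset. ANOVA, p ≤ 0.05.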

For experiment [2], the species on record is Oryctolagus cuniculus. Briefly: Maximum increase in the ventricular monophasic action potential duration at 90% repolarization from the methoxamine infusion baseline in rabbits. Format: functional, Cardiac ventricle. The gist of the method: as §1
For experiment [3], the species on record is Oryctolagus cuniculus. Briefly: Mean dose of test compound at which a statistically significant increase was first observed and the dose for the maximum increase in QTc interval in rabbits (0.1-0.25). Format: functional. The gist of the method: (§2)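 Male New Zealand white rabbits (2.5-3.5 kg), anesthetized and instrumented. Methoxamine infused at 10 µg/kg/min; methoxamine baseline taken after 15 min. Compound, dissolved in 0.1 M fumaric acid in absolute EtOH and diluted with saline, given as a continuous iv infusion of 5 mg/kg over 30 min. QTc (QT/√RR) and MAPD90 followed over time; cumulative mg/kg dose recorded at first significant rise (one-way ANOVA, p≤0.05) and at maximum rise.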

The species entered for experiment [4] is Oryctolagus cuniculus. In words: Mean dose of test compound at which a statistically significant increase was first observed and the dose for the maximum increase in MAPD90 in rabbits (0.25-0.5). Format: functional. The gist of the method:
as §1

The species entered for experiment [5] is Oryctolagus cuniculus. Briefly: Mean dose at which PVTs (Polymorphic ventricular tachyarrhythmias) were observed in rabbits. Format: functional, Cardiac ventricle. The gist of the method:
as §1

The subject of experiment [6] is Oryctolagus cuniculus. Briefly: In vivo evaluation of potential efficacy observed as the maximum increase in QTc interval from the methoxamine infusion baseline in rabbits. Format: functional. The gist of the method: as §1
The species entered for a further experiment is Homo sapiens. Briefly: Metabolic stability in relative to 31E observed on incubation with human liver microsomes. Format: functional. The settings on record: Microsome. The gist of the method:
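Pooled human liver microsomes, 1 mg protein/mL, in 50 mM potassium phosphate pH 7.4. Substrate at 0.4-0.5 µM final; preincubated at 37 °C, then started with an NADPH-generating system (isocitrate/isocitrate dehydrogenase). Aliquots taken up to 20 min and quenched in acetonitrile. Remaining substrate measured by reversed-phase HPLC with fluorescence detection. Log-concentration vs time slope taken; ratio reported as reference slope/test slope; values >20 treated as stable. Three experiments.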
Background: Microsomes from liver hold many membrane-bound enzymes, among them those of drug oxidation.

The species entered for experiment [7] is Oryctolagus cuniculus. In words: Mean dose of test compound at which a statistically significant increase was first observed and the dose for the maximum increase in QTc interval in rabbits. Format: functional. The gist of the method:
as §2

The species named for experiment [8] is Oryctolagus cuniculus. Briefly: Mean dose of test compound at which a statistically significant increase was first observed and the dose for the maximum increase in MAPD90 in rabbits. Format: functional. The gist of the method:
as §1

Experiment [9] is filed under the species Oryctolagus cuniculus. Briefly: Mean dose of test compound at which a statistically significant increase was first observed and the dose for the maximum increase in QTc interval in rabbits (0.2-1.0). Format: functional. The gist of the method:
as §2

The species named for experiment [10] is Oryctolagus cuniculus. In words: Mean dose of test compound at which a statistically significant increase was first observed and the dose for the maximum increase in MAPD90 in rabbits (0.25-2.0). Format: functional. The gist of the method: as §2
For experiment [11], the species on record is Oryctolagus cuniculus. In words: Mean dose of test compound at which a statistically significant increase was first observed and the dose for the maximum increase in QTc interval in rabbits (0.25-5.0). Format: functional. The gist of the method: as §2
The species named for experiment [12] is Oryctolagus cuniculus. Briefly: Mean dose of test compound at which a statistically significant increase was first observed and the dose for the maximum increase in MAPD90 in rabbits (0.25-5.0). Format: functional. The gist of the method: as §2
Experiment [13] is filed under the species Oryctolagus cuniculus. Briefly: Mean dose of test compound at which a statistically significant increase was first observed and the dose for the maximum increase in MAPD90 in rabbits (0.1-0.25). Format: functional. The gist of the method:
as §1

Experiment [14] is filed under the species Oryctolagus cuniculus. Briefly: Mean dose of test compound at which a statistically significant increase was first observed and the dose for the maximum increase in MAPD90 in rabbits (0.25-1.0). Format: functional. The gist of the method:
as §2

For experiment [15], the species on record is Oryctolagus cuniculus. In words: Mean dose of test compound at which a statistically significant increase was first observed and the dose for the maximum increase in MAPD90 in rabbits (0.5-1.0). Format: functional. The gist of the method:
as §2

The species entered for experiment [16] is Oryctolagus cuniculus. In words: Mean dose of test compound at which a statistically significant increase was first observed and the dose for the maximum increase in MAPD90 in rabbits (0.1-1.0). Format: functional. The gist of the method: as §1
Experiment [17] is filed under the species Oryctolagus cuniculus. In words: Mean dose of test compound at which a statistically significant increase was first observed and the dose for the maximum increase in QTc interval in rabbits (0.1-1.0). Format: functional. The gist of the method: as §2
The species entered for experiment [18] is Oryctolagus cuniculus. In words: Mean dose of test compound at which a statistically significant increase was first observed and the dose for the maximum increase in MAPD90 in rabbits (0.1-5.0). Format: functional. The gist of the method:
as §1

As for `CCN(CCCCCC(F)F)CCC[C@H](O)c1ccc(NS(C)(=O)=O)cc1`, the Dose was found to be 0.2 mg/kg in the experiment listed under Oryctolagus cuniculus [1], 0.25 mg/kg in the experiment filed under Oryctolagus cuniculus [3], 0.5 mg/kg in the experiment filed under Oryctolagus cuniculus [4] and 0.3 mg/kg in the experiment listed under Oryctolagus cuniculus [5]. The MAPD90 in the experiment listed under Oryctolagus cuniculus [2] turned out to be 123 ms. In the experiment with Oryctolagus cuniculus [6], this compound returned a QTc interval of 154 ms.
Regarding `CCN(CCCCCC(C)F)CCCC(O)c1ccc(NS(C)(=O)=O)cc1.O=C(O)/C=C/C(=O)O` (stereo unspecified), the Dose amounted to 0.3 mg/kg in the experiment filed under Oryctolagus cuniculus [1], 0.2 mg/kg in the experiment listed under Oryctolagus cuniculus [5], 0.25 mg/kg in the experiment listed under Oryctolagus cuniculus [7] and 0.25 mg/kg in the experiment filed under Oryctolagus cuniculus [8]. The compound further yielded an MAPD90 in the experiment listed under Oryctolagus cuniculus [2] of 143 ms. In the experiment with Oryctolagus cuniculus [6], this compound came in with a QTc interval of 166 ms. The Metabolic stability relative to 31E in the experiment listed under Homo sapiens was 1300%.
`CCN(CCCCC(C)(C)F)CCCC(O)c1ccc(NS(C)(=O)=O)cc1` (stereo unspecified): the Dose was found to be 1.4 mg/kg in the experiment filed under Oryctolagus cuniculus [1], 1 mg/kg in the experiment listed under Oryctolagus cuniculus [9], 3.6 mg/kg in the experiment listed under Oryctolagus cuniculus [5] and 2 mg/kg in the experiment listed under Oryctolagus cuniculus [10]. In the experiment filed under Oryctolagus cuniculus [2], the MAPD90 turned out to be 178 ms. The compound also yielded a QTc interval in the experiment with Oryctolagus cuniculus [6] of 174 ms.
For the compound `CCN(CCCCCC(F)F)CCCC(O)c1ccc(NS(C)(=O)=O)cc1` (stereo unspecified), the Metabolic stability relative to 31E in the experiment filed under Homo sapiens was above 2000%.
In the experiment filed under Oryctolagus cuniculus [2], `CCN(CCCCCC(C)(C)F)CCCCc1ccc(NS(C)(=O)=O)cc1` returned an MAPD90 of 90 ms. Further, the Dose in the experiment listed under Oryctolagus cuniculus [11] and in the experiment listed under Oryctolagus cuniculus [12] was 5 mg/kg throughout. The same compound registered a QTc interval with Oryctolagus cuniculus [6] of 105 ms. The compound also had a Metabolic stability relative to 31E in the experiment listed under Homo sapiens of 300%.
For `CCN(CCCCCC(C)(C)F)CCC[C@@H](O)c1ccc(NS(C)(=O)=O)cc1`, the Dose in the experiment listed under Oryctolagus cuniculus [1] came to 0.5 mg/kg; in the experiment listed under Oryctolagus cuniculus [3] it was 0.25 mg/kg; in the experiment filed under Oryctolagus cuniculus [5], 0.27 mg/kg; in the experiment filed under Oryctolagus cuniculus [13], 0.25 mg/kg. In the experiment filed under Oryctolagus cuniculus [2], the MAPD90 is 59 ms. In the experiment with Oryctolagus cuniculus [6], this compound showed a QTc interval of 92 ms.
For `CCN(CCCCCC(C)(F)F)CCCC(O)c1ccc(NS(C)(=O)=O)cc1` (stereo unspecified), the Dose in the experiment listed under Oryctolagus cuniculus [1] worked out at 0.4 mg/kg; in the experiment filed under Oryctolagus cuniculus [5] it was 0.7 mg/kg; in the experiment listed under Oryctolagus cuniculus [14], 1 mg/kg; in the experiment filed under Oryctolagus cuniculus [7], 0.25 mg/kg. In the experiment filed under Oryctolagus cuniculus [2], the MAPD90 stood at 118 ms. The compound also had a QTc interval with Oryctolagus cuniculus [6] of 96 ms.
Take `CCN(CCCCCC(C)F)CCCCc1ccc(NS(C)(=O)=O)cc1` (stereo unspecified): the Dose worked out at 0.2 mg/kg in the experiment listed under Oryctolagus cuniculus [1], 0.5 mg/kg in the experiment listed under Oryctolagus cuniculus [11], 1 mg/kg in the experiment listed under Oryctolagus cuniculus [15] and 1.1 mg/kg in the experiment listed under Oryctolagus cuniculus [5]. For the same compound, in the experiment listed under Oryctolagus cuniculus [2], the MAPD90 is on record as 56 ms. Also, in the experiment with Oryctolagus cuniculus [6], the QTc interval worked out at 94 ms. The Metabolic stability relative to 31E in the experiment listed under Homo sapiens was found to be 300%.
Consider `CCN(CCCCCC(C)F)CCC[C@H](O)c1ccc(NS(C)(=O)=O)cc1` (stereo partly specified), for which the Dose stood at 0.2 mg/kg in the experiment filed under Oryctolagus cuniculus [1], 0.25 mg/kg in the experiment filed under Oryctolagus cuniculus [3], 0.4 mg/kg in the experiment filed under Oryctolagus cuniculus [5] and 1 mg/kg in the experiment filed under Oryctolagus cuniculus [16]. This compound gave an MAPD90 in the experiment listed under Oryctolagus cuniculus [2] of 90 ms. The QTc interval in the experiment on Oryctolagus cuniculus [6] is 130 ms. In the experiment listed under Homo sapiens, this compound showed a Metabolic stability relative to 31E above 2000%.
In the experiment listed under Homo sapiens, `CCN(CCCCCC(C)(C)F)CCC[C@H](O)c1ccc(NS(C)(=O)=O)cc1` had a Metabolic stability relative to 31E above 2000%.
Turning to `CCN(CCCCCC(C)(C)F)CCC[C@H](O)c1ccc(NS(C)(=O)=O)cc1` [TRECETILIDE], the MAPD90 in the experiment filed under Oryctolagus cuniculus [2] is on record as 69 ms. Further, the Dose in the experiment filed under Oryctolagus cuniculus [17] was 1 mg/kg; in the experiment listed under Oryctolagus cuniculus [18] it was 5 mg/kg. Further, the QTc interval in the experiment on Oryctolagus cuniculus [6] stood at 83 ms.
